Experimental findings from ChEMBL document CHEMBL1949523, “Synthesis and evaluation of aza-peptidyl inhibitors of the lysosomal asparaginyl endopeptidase, legumain” (Bioorg Med Chem Lett, 2012) are described below.

SMILES strings stand for the structures. Calls of active or inactive are those of the source. No cut-off for these calls is given here.

One assay concerns the target T1, Legumain (Mus musculus) (UniProt O89017).
T1 sequence (whole entry): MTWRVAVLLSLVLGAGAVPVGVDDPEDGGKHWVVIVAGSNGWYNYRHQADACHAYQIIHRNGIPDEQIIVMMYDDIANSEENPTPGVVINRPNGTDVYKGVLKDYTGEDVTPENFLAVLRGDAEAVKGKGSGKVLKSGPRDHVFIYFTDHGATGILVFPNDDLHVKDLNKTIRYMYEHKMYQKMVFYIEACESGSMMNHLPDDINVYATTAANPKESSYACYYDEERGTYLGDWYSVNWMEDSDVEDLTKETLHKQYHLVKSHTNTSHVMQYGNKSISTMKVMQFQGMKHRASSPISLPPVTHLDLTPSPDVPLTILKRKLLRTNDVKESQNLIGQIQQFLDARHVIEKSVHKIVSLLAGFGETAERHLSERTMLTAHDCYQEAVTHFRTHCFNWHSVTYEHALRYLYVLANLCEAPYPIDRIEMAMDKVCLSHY
Put plainly: Binding affinity to legumain in mouse RAW264.7 cells at 0.1 to 10 uM after 60 mins by SDS-PAGE analysis. Format: cell-based. The essentials: (§1)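 RAW 264.7 macrophages incubated with Cy5-labeled probes for 60 min across a concentration range. Cells lysed hypotonically, labeled proteins resolved on 12.5% SDS-PAGE, detected by in-gel fluorescence scanning.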

The next assay concerns the target T2, Legumain (Mus musculus, UniProt O89017).
T2 sequence (O89017 whole entry): T1 sequence (whole entry)
The assay is described as follows: Inhibition of mouse recombinant legumain using Cbz-Ala-Ala-Asn-AMC as substrate measured every 30 secs for 2.5 hrs by fluorimetry.

Assay [1] deals with T3, Pro-cathepsin H (Mus musculus) (UniProt P49935).
T3 sequence (whole entry): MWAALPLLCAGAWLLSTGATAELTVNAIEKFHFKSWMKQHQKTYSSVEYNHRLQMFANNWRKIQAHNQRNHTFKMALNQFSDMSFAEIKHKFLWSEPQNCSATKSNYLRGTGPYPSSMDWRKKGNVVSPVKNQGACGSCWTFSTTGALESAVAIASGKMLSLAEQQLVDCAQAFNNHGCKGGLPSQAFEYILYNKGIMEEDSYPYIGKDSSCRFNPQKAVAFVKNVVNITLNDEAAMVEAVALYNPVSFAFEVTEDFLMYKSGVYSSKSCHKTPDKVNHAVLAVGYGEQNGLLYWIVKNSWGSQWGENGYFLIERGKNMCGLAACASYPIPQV
The assay is described as follows: Binding affinity to cathepsin H in mouse RAW264.7 cells at 10 uM after 60 mins by SDS-PAGE analysis. Format: cell-based. In short, it runs like this:
as §1

In assay [2] the target is Cathepsin B (Mus musculus) (UniProt P10605). The assay is described as follows: Binding affinity to cathepsin B in mouse RAW264.7 cells at 10 uM after 60 mins by SDS-PAGE analysis. In kind it is cell-based. In short, it runs like this:
as §1

Assay [3] is described as follows: Inhibition of cathepsin L using Cbz-Phe-Arg-AMC as substrate measured every 30 secs for 2.5 hrs by fluorimetry.

The term IC50 denotes the concentration that inhibits the measured activity by half.

Sequence of Cathepsin B (Mus musculus) (P10605 80-333 limits assumed): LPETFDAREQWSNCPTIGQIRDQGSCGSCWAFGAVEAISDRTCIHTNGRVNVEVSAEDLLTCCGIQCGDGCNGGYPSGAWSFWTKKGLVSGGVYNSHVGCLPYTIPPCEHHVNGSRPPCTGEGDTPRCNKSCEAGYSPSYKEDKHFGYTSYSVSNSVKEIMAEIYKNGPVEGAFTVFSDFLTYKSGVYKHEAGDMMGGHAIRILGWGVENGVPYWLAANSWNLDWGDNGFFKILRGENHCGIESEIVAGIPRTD

Turning to `CCOC(=O)/C=C/C(=O)N(CC(N)=O)NC(=O)[C@@H]1CCCN1C(=O)CCCCCNC(=O)CCCCCN1/C(=C/C=C/C=C/CC2=[N+](CC)c3ccc(S(=O)(=O)O)cc3C2(C)C)C(C)(C)c2cc(S(=O)(=O)[O-])ccc21`, the result at Legumain (Mus musculus) was Active. As for `CCOC(=O)/C=C/C(=O)N(CC(N)=O)NC(=O)[C@@H]1CCCN1C(=O)C(C)(C)NC(C)=O`, at Legumain, the half-inhibitory concentration (IC50) amounted to 0.198 µM. Turning to `CCOC(=O)/C=C/C(=O)N(CC(N)=O)NC(=O)[C@@H]1CCCN1C(=O)[C@H](CC)NC(=O)CCCCCNC(=O)CCCCCN1/C(=C/C=C/C=C/C2=[N+](CC)c3ccc(S(=O)(=O)O)cc3C2(C)C)C(C)(C)c2cc(S(=O)(=O)[O-])ccc21`, the result on Legumain (Mus musculus) was Active. In the case of `CCOC(=O)/C=C/C(=O)N(CC(N)=O)NC(=O)[C@@H]1CCCN1C(=O)C(NC(C)=O)=C(C)C`, on Legumain, the IC50 was 0.148 µM.

Take `CCOC(=O)/C=C/C(=O)N(CC(N)=O)NC(=O)[C@@H]1CCCN1C(=O)c1ccc(CNC(C)=O)cc1`: the IC50 at Legumain came out at 0.267 µM.

For the molecule `CCOC(=O)/C=C/C(=O)N(CC(N)=O)NC(=O)[C@@H]1CCCN1C(=O)[C@@H]1Cc2ccccc2CN1C(C)=O`, the half-inhibitory concentration (IC50) at Legumain was more than 1 µM. With `CCOC(=O)[C@@H]1O[C@H]1C(=O)N(CC(N)=O)NC(=O)[C@@H]1CCCN1C(=O)C1(NC(=O)CCCCCNC(=O)CCCCCN2/C(=C/C=C/C=C/C3=[N+](CC)c4ccc(S(=O)(=O)O)cc4C3(C)C)C(C)(C)c3cc(S(=O)(=O)[O-])ccc32)CC1`, the outcome (at Legumain (Mus musculus); in assay [1]; in assay [2]) was Active.

Take `C#CC[C@H](NC(C)=O)C(=O)N1CCC[C@H]1C(=O)NN(CC(N)=O)C(=O)C1OC1C(=O)OCC` (some centres not stated): the IC50 on Legumain worked out at 0.0086 µM; in assay [3], 358 µM.

For `CCOC(=O)C1OC1C(=O)N(CC(N)=O)NC(=O)[C@@H]1CCCN1C(=O)C1(NC(C)=O)CC1` (some centres not stated), the IC50 turned out to be 0.0044 µM at Legumain and 106 µM in assay [3]. For `CCOC(=O)/C=C/C(=O)N(CC(N)=O)NC(=O)[C@@H]1CCCN1C(=O)[C@H](CC)NC(C)=O`, in that order: 0.0065 µM and 964 µM. Turning to `CCOC(=O)/C=C/C(=O)N(CC(N)=O)NC(=O)[C@@H]1CCCN1C(=O)c1cccc(NC(C)=O)c1`, the IC50 at Legumain was more than 1 µM.

For the molecule `CCOC(=O)/C=C/C(=O)N(CC(N)=O)NC(=O)[C@@H]1CCCN1C(C)=O`, the 50% inhibitory concentration (IC50) on Legumain was 0.0083 µM; in assay [3], more than 1000 µM. For `CCOC(=O)C1OC1C(=O)N(CC(N)=O)NC(=O)[C@@H]1CCCN1C(C)=O` (some centres not stated), in that order: 0.0093 µM and 370 µM.

`CCOC(=O)/C=C/C(=O)N(CC(N)=O)NC(=O)[C@@H]1CCCN1C(=O)[C@H]1CSCN1C(C)=O`: on Legumain, the IC50 came to 0.167 µM. Regarding `C#CC[C@H](NC(C)=O)C(=O)N1CCC[C@H]1C(=O)NN(CC(N)=O)C(=O)/C=C/C(=O)OCC`, the IC50 at Legumain came out at 0.017 µM; in assay [3] it was 855 µM. Turning to `C/C=C(\NC(C)=O)C(=O)N1CCC[C@H]1C(=O)NN(CC(N)=O)C(=O)/C=C/C(=O)OCC`, the IC50 on Legumain was 0.141 µM. With `CCOC(=O)C1OC1C(=O)N(CC(N)=O)NC(=O)[C@@H]1CCCN1C(=O)CCCCCNC(=O)CCCCCN1/C(=C/C=C/C=C/C2=[N+](CC)c3ccc(S(=O)(=O)O)cc3C2(C)C)C(C)(C)c2cc(S(=O)(=O)[O-])ccc21` (some centres not stated), the result (on Legumain (Mus musculus); in assay [1]; in assay [2]) was Active. With `CCOC(=O)/C=C/C(=O)N(CC(N)=O)NC(=O)[C@@H]1CCCN1C(=O)C1(NC(C)=O)CC1`, the IC50 is 0.0093 µM at Legumain and more than 1000 µM in assay [3]. For the molecule `CCOC(=O)/C=C/C(=O)N(CC(N)=O)NC(=O)[C@@H]1CCCN1C(=O)[C@H](Cc1ccc(O)c([N+](=O)[O-])c1)NC(C)=O`, on Legumain, the IC50 is more than 1 µM. For `CCOC(=O)C1OC1C(=O)N(CC(N)=O)NC(=O)[C@@H]1CCCN1C(=O)[C@H](CC)NC(C)=O` (some centres not stated), the 50% inhibitory concentration (IC50) on Legumain was 0.0081 µM; in assay [3], 890 µM.
